This test deals with L6. The experiment in a line: Activation of AMPK in rat L6 cells assessed as phosphorylated protein level at 40 uM after 30 mins by Western blot analysis relative to arctigenin. The format is cell-based. In outline:
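L6 myoblasts kept in DMEM + 10% FBS at 37 °C, 5% CO2, then differentiated to myotubes in DMEM + 2% horse serum once 90% confluent. Cells exposed to 40 µM compound for 30 min. Lysates (Tris-HCl pH 7.5, NaCl, Na3VO4, Triton X-100, protease inhibitors) immunoblotted for phospho-AMPK and total AMPK by chemiluminescence. Band intensity × area normalized to total AMPK; three independent experiments.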
(In western blotting, separated proteins are transferred to a membrane and probed.)

On to `COc1ccc(C[C@H]2COC[C@@H]2Cc2ccc(OC(C)=O)c(OC)c2)cc1OC`, for which the fold change (FC) amounted to 0.26. The same measure for `C/C=C/C(=O)Oc1ccc(C[C@H]2C(=O)OC[C@@H]2Cc2ccc(OC)c(OC)c2)cc1OC`: 0.86; for `CCCC(=O)Oc1ccc(C[C@H]2C(=O)OC[C@@H]2Cc2ccc(OC)c(OC)c2)cc1OC`: 0.94. The same measure for `COc1cccc(CCOc2ccc(C[C@H]3C(=O)OC[C@@H]3Cc3ccc(OC)c(OC)c3)cc2OC)c1`: 0.69; for `CCOc1ccc(C[C@H]2C(=O)OC[C@@H]2Cc2ccc(OC)c(OC)c2)cc1OC`: 0.14; for `COc1ccc(C[C@H]2COC[C@@H]2Cc2ccc(OC(=O)c3cccnc3)c(OC)c2)cc1OC`: 0.71. `COc1ccc(C[C@H]2COC[C@@H]2Cc2ccc(OCC(=O)c3ccc(OC)c(OC)c3)c(OC)c2)cc1OC`: the fold change (FC) amounted to 0.66. The same measure for `COc1ccc(C[C@H]2COC(=O)[C@@H]2Cc2ccc(OCCc3ccc4c(c3)OCO4)c(OC)c2)cc1OC`: 0.28. As for `COc1cccc(C(=O)Oc2ccc(C[C@H]3COC[C@@H]3Cc3ccc(OC)c(OC)c3)cc2OC)c1`, the fold change (FC) was found to be 0.82. The figure for `COc1ccc(C[C@H]2COC(=O)[C@@H]2Cc2ccc(OC(=O)c3ccc(F)cc3)c(OC)c2)cc1OC` is 0.63; for `CCC(=O)Oc1ccc(C[C@H]2C(=O)OC[C@@H]2Cc2ccc(OC)c(OC)c2)cc1OC` it is 0.92. Consider `COc1ccc(C[C@H]2COC[C@@H]2Cc2ccc(OCCc3cc(OC)c(OC)c(OC)c3)c(OC)c2)cc1OC`, for which the fold change (FC) amounted to 1.25. Turning to `COc1ccc(C[C@H]2COC(=O)[C@@H]2Cc2ccc(OCCc3ccc(C(C)(C)C)cc3)c(OC)c2)cc1OC`, the fold change (FC) amounted to 0.09.

With `COc1ccc(C[C@H]2COC(=O)[C@@H]2Cc2ccc(OC(=O)C(C)C)c(OC)c2)cc1OC`, the fold change (FC) is 0.82. The figure for `COc1ccc(C[C@H]2COC[C@@H]2Cc2ccc(OC(=O)c3ccc(OC)c(OC)c3)c(OC)c2)cc1OC` is 0.82; for `COc1ccc(C[C@H]2COC[C@@H]2Cc2ccc(OC(=O)c3ccc(F)cc3)c(OC)c2)cc1OC` it is 0.37. The same measure for `CCOc1ccc(CCOc2ccc(C[C@H]3C(=O)OC[C@@H]3Cc3ccc(OC)c(OC)c3)cc2OC)cc1OCC`: 0.34; for `COc1cc(CCOc2ccc(C[C@H]3COC[C@@H]3Cc3ccc(OC)c(OC)c3)cc2OC)cc(OC)c1`: 0.68. The same measure for `COc1ccc(CC(=O)Oc2ccc(C[C@H]3C(=O)OC[C@@H]3Cc3ccc(OC)c(OC)c3)cc2OC)cc1OC`: 0.69; for `COc1ccc(C[C@H]2COC[C@@H]2Cc2ccc(OC(=O)CC(C)C)c(OC)c2)cc1OC`: 0.25; for `COc1cc(C[C@H]2COC[C@@H]2Cc2ccc(OC)c(OC)c2)ccc1O`: 0.49. With `COc1ccc(COc2ccc(C[C@H]3C(=O)OC[C@@H]3Cc3ccc(OC)c(OC)c3)cc2OC)cc1OC`, the fold change (FC) worked out at 0.36. With `COCCOc1ccc(C[C@H]2C(=O)OC[C@@H]2Cc2ccc(OC)c(OC)c2)cc1OC`, the fold change (FC) came to 0.17. As to `COc1ccc(CCCOc2ccc(C[C@H]3COC[C@@H]3Cc3ccc(OC)c(OC)c3)cc2OC)cc1OC`, the fold change (FC) is 0.97. The same measure for `COc1ccc(C[C@H]2COC(=O)[C@@H]2Cc2ccc(OC(C)=O)c(OC)c2)cc1OC`: 1.11; for `COc1ccc(CCOc2ccc(C[C@H]3COC[C@@H]3Cc3ccc(OC)c(OC)c3)cc2OC)cc1OC`: 1.45; for `COc1ccc(C[C@H]2COC(=O)[C@@H]2Cc2ccc(OCCc3ccccc3F)c(OC)c2)cc1OC`: 0.34.

In the case of `COc1ccc(C[C@H]2COC(=O)[C@@H]2Cc2ccc(OC(=O)CC(C)C)c(OC)c2)cc1OC`, the fold change (FC) came out at 0.48. The same measure for `COc1ccc(C[C@H]2COC[C@@H]2Cc2ccc(OCCc3ccc(Cl)cc3)c(OC)c2)cc1OC`: 0.79. The same measure for `COc1ccc(C(=O)Oc2ccc(C[C@H]3C(=O)OC[C@@H]3Cc3ccc(OC)c(OC)c3)cc2OC)cc1`: 0.46; for `COc1ccc(CCOc2ccc(C[C@H]3COC[C@@H]3Cc3ccc(OC)c(OC)c3)cc2OC)cc1`: 0.9; for `COc1ccc(C[C@H]2COC(=O)[C@@H]2Cc2ccc(OC(=O)c3ccco3)c(OC)c2)cc1OC`: 0.69. With `COc1cc(CCOc2ccc(C[C@H]3C(=O)OC[C@@H]3Cc3ccc(OC)c(OC)c3)cc2OC)cc(OC)c1`, the fold change (FC) came to 0.73. The same measure for `COc1ccc(C[C@H]2COC(=O)[C@@H]2Cc2ccc(OCCc3ccccc3)c(OC)c2)cc1OC`: 0.2. With `COc1ccc(C[C@H]2COC(=O)[C@@H]2Cc2ccc(OCCc3ccc(F)cc3)c(OC)c2)cc1OC`, the fold change (FC) stood at 0.35. The figure for `COc1ccc(C[C@H]2COC(=O)[C@@H]2Cc2ccc(OC(=O)CC(C)(C)C)c(OC)c2)cc1OC` is 0.32.

On to `COc1ccc(C[C@H]2COC(=O)[C@@H]2Cc2ccc(OC(=O)c3ccccc3)c(OC)c2)cc1OC`, for which the fold change (FC) was 0.81. The figure for `COc1ccc(C[C@H]2COC(=O)[C@@H]2Cc2ccc(OC(=O)C3CC3)c(OC)c2)cc1OC` is 0.62; for `COc1ccc(C[C@H]2COC[C@@H]2Cc2ccc(OCCc3cccnc3)c(OC)c2)cc1OC` it is 0.81; for `COc1ccc(C[C@H]2COC(=O)[C@@H]2Cc2ccc(OCCc3ccc(Cl)cc3)c(OC)c2)cc1OC` it is 0.26.

Consider `COc1ccc(C[C@H]2COC(=O)[C@@H]2Cc2ccc(OC(C)C)c(OC)c2)cc1OC`, for which the fold change (FC) came to 0.2. The figure for `COc1ccc(C[C@H]2COC(=O)[C@@H]2Cc2ccc(OC(=O)c3ccc(OC)c(OC)c3)c(OC)c2)cc1OC` is 0.3; for `COc1ccc(C[C@H]2COC(=O)[C@@H]2Cc2ccc(OCCc3cc(OC)c(OC)c(OC)c3)c(OC)c2)cc1OC` it is 0.57; for `COc1ccc(C[C@H]2COC(=O)[C@@H]2Cc2ccc(OC(=O)c3ccc(C)cc3)c(OC)c2)cc1OC` it is 0.46. The figure for `COc1ccc(C[C@H]2COC[C@@H]2Cc2ccc(OCCc3ccc(F)c(F)c3)c(OC)c2)cc1OC` is 0.91; for `COc1ccc(CCOc2ccc(C[C@H]3C(=O)OC[C@@H]3Cc3ccc(OC)c(OC)c3)cc2OC)cc1OC` it is 0.93. On to `CCc1cncc(CCOc2ccc(C[C@H]3COC[C@@H]3Cc3ccc(OC)c(OC)c3)cc2OC)c1`, for which the fold change (FC) came out at 0.64. The same measure for `COc1ccc(C[C@H]2COC[C@@H]2Cc2ccc(OC(=O)c3ccco3)c(OC)c2)cc1OC`: 0.41.

Regarding `COc1ccc(C[C@H]2COC[C@@H]2Cc2ccc(OC(=O)C3CCCCC3)c(OC)c2)cc1OC`, the fold change (FC) is 0.23. With `CCCC(=O)Oc1ccc(C[C@H]2COC[C@@H]2Cc2ccc(OC)c(OC)c2)cc1OC`, the fold change (FC) is 0.25. The same measure for `COc1ccc(CC(=O)Oc2ccc(C[C@H]3COC[C@@H]3Cc3ccc(OC)c(OC)c3)cc2OC)cc1OC`: 0.83; for `COc1cccc(CCOc2ccc(C[C@H]3COC[C@@H]3Cc3ccc(OC)c(OC)c3)cc2OC)c1`: 1.33; for `CCCCC(=O)Oc1ccc(C[C@H]2C(=O)OC[C@@H]2Cc2ccc(OC)c(OC)c2)cc1OC`: 1.16. In the case of `COc1ccc(C(=O)Oc2ccc(C[C@H]3COC[C@@H]3Cc3ccc(OC)c(OC)c3)cc2OC)cc1`, the fold change (FC) is 0.25. The same measure for `COc1ccc(C[C@H]2COC(=O)[C@@H]2Cc2ccc(OC(=O)c3cccnc3)c(OC)c2)cc1OC`: 0.87.

In the case of `COc1cccc(C(=O)Oc2ccc(C[C@H]3C(=O)OC[C@@H]3Cc3ccc(OC)c(OC)c3)cc2OC)c1`, the fold change (FC) worked out at 0.64.

With `COc1ccc(CCCOc2ccc(C[C@H]3C(=O)OC[C@@H]3Cc3ccc(OC)c(OC)c3)cc2OC)cc1OC`, the fold change (FC) was determined as 0.71.

With `COc1ccc(CCOc2ccc(C[C@H]3C(=O)OC[C@@H]3Cc3ccc(OC)c(OC)c3)cc2OC)cc1`, the fold change (FC) turned out to be 0.32. Turning to `COc1ccc(C[C@H]2COC(=O)[C@@H]2Cc2ccc(OCCc3ccccc3Cl)c(OC)c2)cc1OC`, the fold change (FC) is 0.24. `COc1ccccc1CCOc1ccc(C[C@H]2C(=O)OC[C@@H]2Cc2ccc(OC)c(OC)c2)cc1OC`: the fold change (FC) amounted to 0.32. As to `COc1ccc(C[C@H]2COC[C@@H]2Cc2ccc(OCCc3ccc(F)cc3)c(OC)c2)cc1OC`, the fold change (FC) turned out to be 0.97.

(Values after ChEMBL document CHEMBL2390915, “Synthesis and biological evaluation of arctigenin ester and ether derivatives as activators of AMPK” (Bioorg Med Chem, 2013).)
